Assay outcomes deposited in PubChem BioAssay by The Scripps Research Institute Molecular Screening Center.
ADAM10 inh: human ADAM10 inhibitors, primary screen, biochemical, QFRET, HTS; inhibition, % at 7 µM; Disintegrin and metalloproteinase domain-containing protein 10 (Homo sapiens), O14672; recombinant ADAM10, EDANS/DABCYL FRET peptide cleavage, 3 h; hit rate 0.62% among 370,000;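 active = inhibition above a per-campaign cutoff equal to the mean of compounds falling between control-based bounds plus 3 SD, cut at about 20% in these data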;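 note: 0% = DMSO wells while the 100% control is not disclosed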
Target sequence (O14672 214-748 limits assumed): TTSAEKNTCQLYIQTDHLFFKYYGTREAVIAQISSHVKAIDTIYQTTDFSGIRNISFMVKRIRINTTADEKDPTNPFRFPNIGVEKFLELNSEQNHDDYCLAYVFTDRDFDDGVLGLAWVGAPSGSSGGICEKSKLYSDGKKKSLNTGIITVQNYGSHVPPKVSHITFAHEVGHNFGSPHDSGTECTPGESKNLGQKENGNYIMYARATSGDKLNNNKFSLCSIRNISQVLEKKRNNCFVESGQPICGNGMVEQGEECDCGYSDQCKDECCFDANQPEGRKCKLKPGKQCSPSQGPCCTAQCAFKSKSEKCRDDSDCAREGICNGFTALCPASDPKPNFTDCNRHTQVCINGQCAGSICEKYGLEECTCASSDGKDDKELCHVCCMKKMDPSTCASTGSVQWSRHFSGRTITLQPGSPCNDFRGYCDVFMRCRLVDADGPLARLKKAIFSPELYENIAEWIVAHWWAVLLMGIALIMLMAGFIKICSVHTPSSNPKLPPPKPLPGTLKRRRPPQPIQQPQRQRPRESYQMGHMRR
PLCb3 inh: human PLC-beta3 inhibitors, primary screen, biochemical, fluorescence. Purified PLC-beta3, fluorogenic substrate. hit rate 0.18% among 370,000. 1-phosphatidylinositol 4,5-bisphosphate phosphodiesterase beta-3 (Homo sapiens), Q01970. AID 720704, 2013. inhibition, % at 12.2 µM;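 note: 0% = median of compound wells on plate and 100% = full blocker control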
PLCg1 inh: PLC-gamma1 enzyme inhibitors, primary screen, biochemical, fluorescence, purified enzyme. inhibition, % at 12.2 µM. 1-phosphatidylinositol 4,5-bisphosphate phosphodiesterase gamma-1 (Homo sapiens), P19174. AID 720700, 2013. hit rate 0.84% among 370,000. fluorogenic substrate; in the data active = inhibition above about 9.5%
ADAM17 inh: ADAM17 inhibitors, primary screen, biochemical, QFRET. recombinant ADAM17, EDANS/DABCYL FRET peptide cleavage. inhibition, % at 6.95 µM. hit rate 0.83% among 370,000. AID 720648, 2013;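 active = inhibition above the mean of compounds lying between control limits plus 3 SD, set per campaign, cut at about 8.5% in these data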;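 note: 0% = DMSO-only wells as the low control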
TbMetRS inhib: T. brucei MetRS inhibitors, primary screen, biochemical, luminescence; methionyl-tRNA synthetase (Trypanosoma brucei brucei); purified T. brucei MetRS, ATP depletion, Kinase-Glo luminescence; inhibition, % at 11.9 µM; hit rate 0.4% among 360,000;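 active = inhibition above a per-plate cutoff of the control wells' mean inhibition plus 3 SD, cut at about 5.5% in these data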;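 note: 0% = DMSO wells median and 100% = median of wells with control inhibitor compound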
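Dosing: 11.9 µM compound single dose, 0.9% DMSO; Assay system: purified T. brucei MetRS enzyme; Measured by: Kinase-Glo luciferase luminescence reporting remaining unconsumed ATP; Schedule: 15 min plus 2 h at 25 °C.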
PLCgamma1 ctr: PLC-gamma1 enzyme inhibitors, counter-screen for PLC-beta3 inhibitor project, biochemical, fluorescence | hit rate 3.1% among 3,300 | AID 743258, 2014 | purified PLC-gamma1, fluorogenic substrate | shares compounds with PLCg1 inh | inhibition, % at 12.3 µM; in the data active = inhibition above about 9.5%
PLCbeta3 conf: PLC-beta3 inhibitor confirmation, biochemical, fluorescence, purified enzyme; shares compounds with PLCg1 inh; fluorogenic substrate fluorescence; inhibition, % at 12.3 µM; hit rate 1% among 3,300
Starred values were filed as active, the others as inactive; . = no result shown. The list is not random: actives were taken first. Their share in the collection is about 2.3%. Cut-off read from the data, not from the text of the source, unless noted: active = inhibition above about 11%; inactive = the rest.

SMILES | ADAM10 inh | PLCb3 inh | PLCg1 inh | ADAM17 inh | TbMetRS inhib | PLCgamma1 ctr | PLCbeta3 conf
CCCNC(=O)C(Cc1ccc(OC)cc1)NC(=O)c1ccc(Cl)cc1 (stereo unspecified) | 6 | 8 | 13* | 5 | 0 | -6 | 0
Cc1ccccc1-c1csc(C(O)c2ccc(F)c(F)c2)n1 (stereo unspecified) | -3 | -1 | 4 | 4 | 1 | . | .
C=CC[C@H](CC(=O)OC(C)(C)C)C(=O)OC[C@@H]1CCCN1C(=O)[C@@H](CC=C)CC(=O)NCCO | -1 | 3 | 9.8* | -2 | 0 | -9 | -1
CCN(CC)c1ccc(NC(=O)CSc2nnc(SCc3ccc(Cl)cc3)s2)cc1 | 4 | -8 | -1 | 2 | . | . | .
c1ccc(CC2CCN(C(c3cccs3)c3nnnn3C3CCCC3)CC2)cc1 (stereo unspecified) | 8 | 0 | -4 | -3 | -1 | . | .
Cc1cccc(C)c1-n1nnnc1C1c2ccccc2C(=O)N1CCc1ccc(O)cc1 (stereo unspecified) | -6 | 1 | 1 | 1 | -2 | . | .
CCNC(=O)C1CCCN(C(=O)c2ccccc2)CC1 (stereo unspecified) | -3 | 1 | 4 | 2 | 0 | . | .
Cc1[nH]c2ccccc2c1C(=O)c1c(N)[nH]c(C(=O)c2ccc(Br)cc2)c1-c1ccc(Br)cc1 | 4 | -3 | -5 | 2 | . | . | .
COc1cccc(CN(C)C(=O)COc2cccc3c2OC(C)(C)C3)c1OC | 5 | 13* | 13* | 5 | -1 | -5 | -4
CS(=O)(=O)N(CC(=O)NCCSCc1ccccc1Cl)c1ccc(F)cc1 | 11 | 0 | 13* | 7 | -1 | -4 | -2
COc1ccc(NC(=O)CSCC(=O)Nc2cc(Cl)ccc2N2CCCC2)cc1 | 7 | -6 | 3 | 4 | -1 | . | .
CCC(=O)c1cn(CC(=O)NCc2ccco2)c2ccccc12 | 5 | 2 | 10.0* | 2 | -3 | -1 | 2
C[C@@H]1C(=O)N2N=Cc3cc4ccccc4cc3[C@H]2N2N=Cc3cc4ccccc4cc3[C@@H]12 | -10 | -7 | -6 | -5 | . | . | .
CC(=O)c1ccc(N2CCN(S(=O)(=O)c3cccc4nsnc34)CC2)cc1 | 5 | 5 | 10* | 8 | -1 | -2 | 3
CCOc1cc(CNCC2CCCN2CC)cc(Cl)c1OC (stereo unspecified) | 2 | 1 | 12* | 5 | 0 | -1 | -1
CC(=O)c1ccc(OCCCC(=O)Nc2ccc(C)c(S(=O)(=O)N3CCCCC3)c2)cc1 | -9 | -4 | -2 | -4 | 0 | . | .
N#CCC(=O)N/N=C/c1cc(-c2ccccc2)n(-c2ccc(Cl)cc2)c1-c1ccccc1 | -6 | -9 | -1 | -3 | . | . | .
Cc1nnc2sc(SCC(=O)N3CCC(C)CC3)nn2c1=O | 0 | -2 | 0 | -6 | 0 | . | .
COc1cccc(-c2oc3c(c2-c2ccc(OC)nc2)C(O)CCC3)c1 (stereo unspecified) | -69 | -75 | -56 | -17 | 0 | . | .
N#CC1c2ccccc2-c2ccccc2N1C(=O)c1ccccc1 (stereo unspecified) | 10 | -5 | -3 | 0 | 0 | . | .
Cc1cc(C)n2nc(SC(C)C(=O)NC3CCCCC3C)nc2n1 (stereo unspecified) | 6 | -1 | 4 | -3 | 0 | . | .
COc1ccc(S(=O)(=O)N2CCCCCC2)cc1C(=O)N(C)CC(=O)Nc1ccccc1Br | -10 | -4 | 10* | -1 | -1 | 0 | 1
COC(=O)[C@H]1[C@H](CCc2ccccc2)NC(=O)N(Cc2ccccc2)[C@@H]1C | 6 | 1 | 4 | -2 | -1 | . | .
COc1ccc(C2=NOC(Cn3nc(-c4ccccc4)cc3C(=O)NCc3cccc(Br)c3)C2)cc1 (stereo unspecified) | -1 | 16* | -21 | 5 | 0 | -2 | -1
O=C(C(=O)N1CCN(S(=O)(=O)c2cccc(C(F)(F)F)c2)CC1)c1cccc(C(F)(F)F)c1 | 3 | 8 | -3 | 0 | . | . | .
SMILES | ADAM10 inh | PLCb3 inh | PLCg1 inh | ADAM17 inh | TbMetRS inhib | PLCgamma1 ctr | PLCbeta3 conf
O=C(NC1CCCC1)C(c1ccccc1)N(C(=O)c1ccco1)C1CCCC1 (stereo unspecified) | -3 | -3 | 9.9* | -1 | -1 | -7 | -1
CCOc1ccc(C(=O)Oc2cc(C)[nH]c(=O)c2[N+](=O)[O-])cc1OCC | 5 | 2 | 10* | 4 | 0 | 6 | 4
C[C@H]1[C@@H](N)CC[C@@]23CCCN2C(=O)CCC[C@@H]13 | 2 | 0 | 1 | -6 | . | . | .
CC(=O)Nc1ccc(NC(=O)CSc2nc(N)c(NC(=O)c3ccco3)c(=O)[nH]2)cc1 | 1 | -4 | 12* | -2 | 0 | -2 | 3
CCC(=O)c1ccc(OCC(=O)NCc2ccccc2CN2CCCC2)cc1 | -6 | -4 | 0 | -2 | 0 | . | .
Cc1cc(C(=O)N/N=C/c2ccc(O)c([N+](=O)[O-])c2)n[nH]1 | 10 | 5 | 10* | 4 | 0 | -1 | 5
